The text below walks through data of ChEMBL document CHEMBL1131046, “Substituted salicylanilides as inhibitors of two-component regulatory systems in bacteria” (J Med Chem, 1998).

Experiment [1] addresses T1, KinA/Spo0F (sporulation kinase A/sporulation initiation phosphotransferase F) (Bacillus subtilis (strain 168), UniProt P06628+P16497).
T1 sequence (P06628 whole entry): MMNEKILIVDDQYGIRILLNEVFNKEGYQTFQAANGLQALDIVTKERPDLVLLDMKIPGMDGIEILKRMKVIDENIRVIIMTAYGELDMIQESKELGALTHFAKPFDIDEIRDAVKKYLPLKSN
T1 sequence (P16497 whole entry): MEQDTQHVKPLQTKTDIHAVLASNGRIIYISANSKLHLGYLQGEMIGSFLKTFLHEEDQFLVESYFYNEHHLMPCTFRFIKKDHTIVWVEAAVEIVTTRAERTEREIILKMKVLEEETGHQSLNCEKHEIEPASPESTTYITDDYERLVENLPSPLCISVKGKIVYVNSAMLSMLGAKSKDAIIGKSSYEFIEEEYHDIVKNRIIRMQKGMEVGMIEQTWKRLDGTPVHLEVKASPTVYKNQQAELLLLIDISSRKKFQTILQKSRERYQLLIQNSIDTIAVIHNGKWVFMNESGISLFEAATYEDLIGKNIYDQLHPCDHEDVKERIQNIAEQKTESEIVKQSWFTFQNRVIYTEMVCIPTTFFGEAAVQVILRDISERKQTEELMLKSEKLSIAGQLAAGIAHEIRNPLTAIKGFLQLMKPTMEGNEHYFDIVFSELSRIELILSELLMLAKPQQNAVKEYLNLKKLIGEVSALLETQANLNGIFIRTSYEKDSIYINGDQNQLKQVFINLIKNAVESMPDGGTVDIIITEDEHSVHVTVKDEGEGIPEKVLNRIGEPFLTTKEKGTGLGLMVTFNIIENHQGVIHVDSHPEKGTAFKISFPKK
Put plainly: Inhibition of autophosphorylation of the two-component signal transduction system kinase was measured using the KinA/Spo0F regulatory system of Bacillus subtilis. Type of experiment: functional.

Experiment [2] has as its system Enterococcus faecium. Put plainly: Minimum inhibitory activity against Enterococcus faecium OC3312. Type of experiment: functional. In a few lines:
(§1)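 MIC by NCCLS broth microdilution. Strains are ATCC and clinical isolates, including methicillin-resistant S. aureus.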

Experiment [3] relates to Enterococcus faecalis. Put plainly: Minimum inhibitory activity against Enterococcus faecalis OC3041. It is filed as functional. A digest of the protocol:
as §1

Experiment [4] has as its system Enterococcus faecalis. Put plainly: Percentage of specific activity relative to untreated control at a concentration allowing 80% growth. Type of experiment: functional. In a few lines:
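OD600 is followed every 30 min. Luciferase RLU/OD600 is measured 2 h after induction. The value is specific activity as a percentage of untreated control, taken at the compound concentration allowing 80% growth.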

Experiment [5] relates to Staphylococcus aureus. The experiment is described as follows: Minimum inhibitory activity against Staphylococcus aureus ATCC 29213. Type of experiment: functional. A digest of the protocol:
as §1

In experiment [6] the test system is Staphylococcus aureus. Put plainly: Minimum inhibitory activity against methicillin resistant Staphylococcus aureus (MRSA) OC2089. Type of experiment: functional. In a few lines: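 Broth microdilution MIC following NCCLS methods for aerobically growing bacteria.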
Experiment [7] relates to Enterococcus faecalis. Put plainly: Activity of the VanS/VanR TCS in Enterococcus faecalis OC3364; +{i} indicate induced over-expression of luciferase specific activity. Type of experiment: functional, organism-based. A digest of the protocol:
(§2)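 E. faecalis OC3364 (JH2-derived) carries vanR vanS and a vanH-luc fusion on separate plasmids. […] OD600 was read every 30 min. At 2 h, cells were lysed by 10 min shaking in an equal volume of Genepol X-80 mix. Luciferase RLU was read with ATP, coenzyme A and luciferin. Specific activity (RLU/OD600) was compared with an untreated control.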

Experiment [8] has as its system Staphylococcus aureus. Put plainly: Minimum inhibitory activity against Staphylococcus aureus MRSA OC2089. It is filed as functional. A digest of the protocol:
as §1

Experiment [9] has as its system Enterococcus faecalis. Put plainly: Activity of the VanS/VanR TCS in Enterococcus faecalis OC3364; -{i} indicate over-expression of luciferase in both strains. Type of experiment: functional, organism-based. In a few lines:
as §2

Experiment [10] concerns Enterococcus faecalis. The experiment is described as follows: Activity of the VanS/VanR TCS in Enterococcus faecalis OC3364; +{i} indicate induced overexpression of luciferase specific activity. It is filed as functional, organism-based. In a few lines: as §2
Experiment [11] concerns Enterococcus faecalis. Put plainly: Activity of the VanS/VanR TCS in Enterococcus faecalis OC3364; + indicate decrease of the luciferase specific activity relative to an untreated control. Type of experiment: functional, organism-based. A digest of the protocol: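 Reporter assay in Enterococcus faecalis OC3364 (from JH2) carrying vanR vanS and a Φ(vanH-luc) fusion on separate plasmids. […] OD600 is read every 30 min. At 2 h cells are lysed and luciferase RLU is read with ATP, coenzyme A and luciferin. Specific activity = RLU/OD600, compared with an untreated control.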

Structures are written as SMILES. In brackets after ≈: the same amount, converted by molar mass. Activity calls are given as the source filed them. Some results are limits rather than exact numbers.

Usually IC50 stands for the concentration needed to halve the response being measured. The low end stands for higher potency, the high end for lower potency. Usually MIC stands for the smallest concentration in the dilution series that meets the test's criterion for growth inhibition. Lower therefore signals greater potency. The compound `Cc1cc(C(C#N)c2ccc(Cl)cc2)c(Cl)cc1NC(=O)c1cc(C(F)(F)F)ccc1O` (stereo not drawn) returned an IC50 in [1] of 19 µM. For the same compound, the MIC in experiment [2], in [3], in experiment [5] and in experiment [6] was 1 µg/mL (≈ 2.09 µM) in each case. In experiment [4], the AG80 was 95%.
Take `CC(C)(C)c1cc(C(=O)Nc2ccc(Cl)c(Cl)c2)c(O)c(C(C)(C)C)c1`: the half-inhibitory concentration (IC50) in experiment [1] was > 500 µM.
As to `Cc1cc(C(C#N)c2ccc(Cl)cc2)c(Cl)cc1NC(=O)c1cc(Cl)cc(Cl)c1O` (stereo not drawn), the IC50 in [1] came out at 4.8 µM. Besides, the result in experiment [7] was Active. In addition, the MIC in [2] was 2 µg/mL (≈ 4.17 µM); in experiment [3] it was 2 µg/mL (≈ 4.17 µM); in experiment [5], 1 µg/mL (≈ 2.08 µM); in [8], 1 µg/mL (≈ 2.08 µM).
`Cc1cc(C(CN)c2ccc(Cl)cc2)c(Cl)cc1NC(=O)c1cc(I)cc(I)c1O` (stereo not drawn) registered a concentration for half-maximal inhibition (IC50) in experiment [1] of 86 µM.
As for `O=C(Nc1ccc(Cl)c(C(F)(F)F)c1)c1cc(Cl)cc(Cl)c1O`, in [1], the IC50 was 50 µM. The MIC in experiment [2] is 1 µg/mL (≈ 2.6 µM); in experiment [3], 0.5 µg/mL (≈ 1.3 µM); in experiment [5], 0.5 µg/mL (≈ 1.3 µM); in experiment [6] it was 0.25 µg/mL (≈ 0.65 µM). Further, in experiment [9], the result was inactive.
For `O=C(Nc1ccc(Cl)c(Cl)c1)c1cc(Cl)cc(Cl)c1O` [3,3',4',5-TETRACHLOROSALICYLANILIDE], the MIC in experiment [2] amounted to 1 µg/mL (≈ 2.85 µM); in [3], 0.5 µg/mL (≈ 1.42 µM); in experiment [5], 0.5 µg/mL (≈ 1.42 µM); in [6], 0.25 µg/mL (≈ 0.712 µM). The outcome in experiment [10] was Active.
`CC(C)(C)c1ccc(NC(=O)c2cc(Cl)cc(Cl)c2O)cc1` gave an IC50 in experiment [1] of 67 µM. The MIC stood at 4 µg/mL (≈ 11.8 µM) in experiment [2], 8 µg/mL (≈ 23.7 µM) in experiment [3], 2 µg/mL (≈ 5.91 µM) in experiment [5] and 2 µg/mL (≈ 5.91 µM) in experiment [6]. The outcome in experiment [9] was inactive.
`O=C(Nc1ccc(Cl)c(Cl)c1)c1cccc(O)c1O`: the IC50 in experiment [1] is 9.5 µM. Besides, the minimal inhibitory concentration (MIC) came out at 32 µg/mL (≈ 107 µM) in experiment [2], 8 µg/mL (≈ 26.8 µM) in experiment [3], 8 µg/mL (≈ 26.8 µM) in experiment [5] and 8 µg/mL (≈ 26.8 µM) in experiment [8]. The same compound came in with an AG80 in experiment [4] of 48%. Besides, the result in [11] was Active.
For the compound `Cc1cc(C(C#N)c2ccc(Cl)cc2)c(Cl)cc1NC(=O)c1cc(Cl)ccc1O` (stereo not drawn), the IC50 in experiment [1] is > 500 µM.
Turning to `Cc1cc(C(=O)c2ccc(Cl)cc2)c(Cl)cc1NC(=O)c1cc(I)cc(I)c1O`, the IC50 in experiment [1] was > 500 µM.
With `CN[C@H](CC(C)C)C(=O)N[C@H]1C(=O)N[C@@H](CC(N)=O)C(=O)N[C@H]2C(=O)N[C@H]3C(=O)N[C@H](C(=O)N[C@H](C(=O)O)c4cc(O)cc(O)c4-c4cc3ccc4O)[C@H](O)c3ccc(c(Cl)c3)Oc3cc2cc(c3O[C@@H]2O[C@H](CO)[C@@H](O)[C@H](O)[C@H]2O[C@H]2C[C@](C)(N)[C@H](O)[C@H](C)O2)Oc2ccc(cc2Cl)[C@H]1O` [VANCOMYCIN], the MIC in experiment [2] was > 128 µg/mL.
Regarding `Cc1cc(C(C#N)c2ccc(Cl)cc2)c(Cl)cc1NC(=O)c1cc(C(F)(F)F)cc(C(F)(F)F)c1O` (stereo not drawn), the IC50 in experiment [1] was determined as 9 µM.
Same read-out and setting: with `COc1cc(OC)c(O)c(C(=O)Nc2ccc(Cl)c(Cl)c2)c1` the figure was > 500 µM.
`O=C(Nc1ccc(Cl)c(Cl)c1)c1cc(C(F)(F)F)cc(C(F)(F)F)c1O`: the IC50 in experiment [1] is 27 µM. Moreover, the MIC worked out at 2 µg/mL (≈ 4.78 µM) in experiment [2], 2 µg/mL (≈ 4.78 µM) in experiment [3], 1 µg/mL (≈ 2.39 µM) in experiment [5] and 1 µg/mL (≈ 2.39 µM) in experiment [6]. In addition, in experiment [10], the outcome was Active.
Consider `O=C(Nc1ccc(Cl)c(Cl)c1)c1cc(C(F)(F)F)ccc1O`, for which the half-inhibitory concentration (IC50) in experiment [1] was > 500 µM.
Consider `O=C(Nc1ccc([N+](=O)[O-])cc1)c1cc(Cl)cc(Cl)c1O`, for which, in experiment [1], the IC50 was > 500 µM. The MIC in experiment [2] was > 64 µg/mL; in [3] it was > 32 µg/mL; in experiment [5], 4 µg/mL (≈ 12.2 µM); in [8], 4 µg/mL (≈ 12.2 µM).
With `O=C(Nc1ccc(Cl)cc1)c1cc(Cl)cc(Cl)c1O`, in experiment [1], the IC50 came to 185 µM.
For `Cc1cc(C(C#N)c2ccc(Cl)cc2)c(Cl)cc1NC(=O)c1cc(C(C)(C)C)cc(C(C)(C)C)c1O` (stereo not drawn), the IC50 in [1] is > 500 µM.
On the same count and under the same terms, under `COc1cc(OC)c(O)c(C(=O)Nc2cc(Cl)c(C(C#N)c3ccc(Cl)cc3)cc2C)c1` (stereo not drawn) stands 250 µM.
`Cc1cc(C(C#N)c2ccc(Cl)cc2)c(Cl)cc1NC(=O)c1cccc(O)c1O` (stereo not drawn): the IC50 in experiment [1] was found to be 2.8 µM. In addition, the minimum inhibitory concentration (MIC) in [2], in experiment [3], in [5] and in [8] was 16 µg/mL (≈ 37.4 µM) throughout. For the same compound, the AG80 in experiment [4] amounted to 66%. For the same compound, the outcome in experiment [11] was Active.
In the case of `O=C(Nc1ccc(Cl)c(Cl)c1)c1cc(Cl)ccc1O`, in [1], the IC50 was > 500 µM.
Regarding `Cc1cc(C(C#N)c2ccc(Cl)cc2)c(Cl)cc1NC(=O)c1cc(I)cc(I)c1O` (stereo not drawn) [CLOSANTEL], in experiment [1], the IC50 was 3.8 µM. Also, the MIC came to 1 µg/mL (≈ 1.51 µM) in [2], 0.12 µg/mL (≈ 0.181 µM) in [3], 2 µg/mL (≈ 3.02 µM) in experiment [5] and 1 µg/mL (≈ 1.51 µM) in experiment [6]. The same compound gave an AG80 in experiment [4] of 100%.
For `COc1ccc(NC(=O)c2cc(Cl)cc(Cl)c2O)cc1`, the IC50 in [1] is > 500 µM.
As to `O=C(Nc1ccccc1)c1cc(Cl)cc(Cl)c1O`, the IC50 in experiment [1] was > 500 µM. Also, the MIC in [2] stood at 32 µg/mL (≈ 113 µM); in experiment [3], 64 µg/mL (≈ 227 µM); in experiment [5] it was 1 µg/mL (≈ 3.54 µM); in [6], 4 µg/mL (≈ 14.2 µM).
Regarding `Cc1onc(-c2ccccc2)c1C(=O)N[C@@H]1C(=O)N2[C@@H]1SC(C)(C)[C@@H]2C(=O)O` [OXACILLIN], the MIC is > 64 µg/mL in experiment [2], 16 µg/mL (≈ 39.9 µM) in [3], 0.25 µg/mL (≈ 0.623 µM) in experiment [5] and > 64 µg/mL in experiment [8].
Compound `O=C(Nc1ccc(Cl)c(Cl)c1)c1cc(I)cc(I)c1O` registered a concentration for half-maximal inhibition (IC50) in [1] of 21 µM. The MIC was determined as 0.5 µg/mL (≈ 0.936 µM) in experiment [2], 0.5 µg/mL (≈ 0.936 µM) in [3], 1 µg/mL (≈ 1.87 µM) in experiment [5] and 0.25 µg/mL (≈ 0.468 µM) in experiment [6]. Besides, in experiment [10], the result was Active.
